This is an account of results in ChEMBL document CHEMBL1828531, “Pyrazol-3-propanoic acid derivatives as novel inhibitors of leukotriene biosynthesis in human neutrophils” (Eur J Med Chem, 2011).

Assay [1] deals with T1, Polyunsaturated fatty acid 5-lipoxygenase (Homo sapiens) (UniProt P09917).
T1 sequence (whole entry): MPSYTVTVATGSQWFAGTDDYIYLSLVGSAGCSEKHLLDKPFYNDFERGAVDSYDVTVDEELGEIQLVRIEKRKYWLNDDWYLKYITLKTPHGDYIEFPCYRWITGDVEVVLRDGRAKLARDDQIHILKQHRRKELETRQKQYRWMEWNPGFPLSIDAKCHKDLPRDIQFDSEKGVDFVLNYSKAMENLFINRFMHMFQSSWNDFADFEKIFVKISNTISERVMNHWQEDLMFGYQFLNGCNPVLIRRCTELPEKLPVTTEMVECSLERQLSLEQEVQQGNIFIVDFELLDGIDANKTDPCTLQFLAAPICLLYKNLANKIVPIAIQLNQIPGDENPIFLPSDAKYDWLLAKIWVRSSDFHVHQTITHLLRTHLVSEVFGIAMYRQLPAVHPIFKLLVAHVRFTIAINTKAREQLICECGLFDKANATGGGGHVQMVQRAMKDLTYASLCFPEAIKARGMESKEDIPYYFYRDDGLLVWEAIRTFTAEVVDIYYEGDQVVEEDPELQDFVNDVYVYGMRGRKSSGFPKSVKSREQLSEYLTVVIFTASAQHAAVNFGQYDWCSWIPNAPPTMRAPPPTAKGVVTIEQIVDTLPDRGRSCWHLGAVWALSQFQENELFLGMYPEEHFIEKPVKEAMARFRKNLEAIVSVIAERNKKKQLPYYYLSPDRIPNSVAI
As to the kind of experiment: Inhibition of recombinant human 5-Lipoxygenase expressed in Escherichia coli lysate assessed as residual activity at 10 uM after 10 mins by HPLC analysis. Summed up: (§1)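 Human 5-LO expressed at 30 °C in E. coli MV1190 (pT3-5LO); lysate 40,000 g supernatant in PBS pH 7.4 with 1 mM EDTA. Preincubated with compound 10 min at 4 °C, warmed 30 s at 37 °C. Started with 2 mM CaCl2 plus 20 µM AA, 10 min at 37 °C. Methanol stop, HPLC. Residual % versus 0.3% DMSO vehicle, n = 3–5.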

Assay [2] deals with T1, Polyunsaturated fatty acid 5-lipoxygenase (Homo sapiens). As to the kind of experiment: Inhibition of recombinant human 5-Lipoxygenase expressed in Escherichia coli lysate assessed as residual activity using arachidonic acid as substrate at 10 uM after 10 mins by HPLC analysis. A digest of the protocol: as §1
Assay [3] addresses T2, Polyunsaturated fatty acid 5-lipoxygenase (Homo sapiens, UniProt P09917).
T2 sequence (P09917 whole entry): T1 sequence (whole entry)
As to the kind of experiment: Inhibition of 5-Lipoxygenase in arachidonic acid-stimulated human neutrophils after 15 mins by HPLC analysis in presence of A23187. A digest of the protocol:
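Human neutrophils, 5 × 10^6/mL in PBS/glucose/1 mM CaCl2, preincubated 15 min at RT, then 2.5 µM A23187 plus 20 µM AA for 10 min at 37 °C. Methanol stop, PGB1 internal standard, HPLC of LTB4, its all-trans isomers and 5-H(p)ETE. Residual % versus 0.3% DMSO vehicle, mean ± SEM, n = 3–5. IC50 by linear interpolation from 4–5 concentrations.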

The nature of assay [4]: Inhibition of mPGES1-mediated PGE2 production in IL1-beta stimulated human A549 cells after 15 mins. It is filed as cell-based. The note with it: A549, 0.25 h. A digest of the protocol: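 Microsomes from IL-1β (1 ng/ml, 72 h) stimulated A549 cells, diluted in 0.1 M potassium phosphate pH 7.4 with 2.5 mM glutathione. Compound or 1% DMSO added, 15 min at 4 °C. Started with 20 µM PGH2 (final), 1 min at 4 °C. Stopped with FeCl2/citric acid containing 11β-PGE2 internal standard. PGE2 by RP-C18 solid-phase extraction and peak integration.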

Assay [5] addresses T3, Polyunsaturated fatty acid lipoxygenase ALOX12 (Homo sapiens) (UniProt P18054).
T3 sequence (whole entry): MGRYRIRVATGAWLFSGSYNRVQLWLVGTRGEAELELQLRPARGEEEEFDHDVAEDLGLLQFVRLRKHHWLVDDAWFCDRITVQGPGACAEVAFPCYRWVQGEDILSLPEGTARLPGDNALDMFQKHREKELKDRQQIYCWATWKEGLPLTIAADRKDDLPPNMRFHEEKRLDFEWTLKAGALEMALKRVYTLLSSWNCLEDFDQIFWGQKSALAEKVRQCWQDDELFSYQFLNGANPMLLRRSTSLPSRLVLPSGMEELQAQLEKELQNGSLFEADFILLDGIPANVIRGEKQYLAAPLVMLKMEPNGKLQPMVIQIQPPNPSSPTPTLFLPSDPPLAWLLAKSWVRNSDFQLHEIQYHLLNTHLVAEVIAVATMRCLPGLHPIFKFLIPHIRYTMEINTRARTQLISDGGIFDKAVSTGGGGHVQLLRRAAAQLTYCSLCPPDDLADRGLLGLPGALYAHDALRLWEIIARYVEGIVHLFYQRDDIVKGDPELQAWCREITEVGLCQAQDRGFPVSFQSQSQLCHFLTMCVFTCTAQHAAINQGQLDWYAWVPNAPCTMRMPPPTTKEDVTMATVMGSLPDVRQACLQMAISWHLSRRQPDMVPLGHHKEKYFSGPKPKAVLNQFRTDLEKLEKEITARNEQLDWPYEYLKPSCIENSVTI
The assay can be described thus: Inhibition of 12-Lipoxygenase-mediated 12-HETE in human neutrophil assessed as residual activity at 30 uM after 15 mins by HPLC analysis. Summed up: (§2)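 Freshly isolated human blood neutrophils, 5 × 10^6/mL in PBS pH 7.4 with 1 mg/mL glucose and 1 mM CaCl2, preincubated with compound 15 min at RT. Stimulated with 2.5 µM A23187 plus 20 µM AA for 10 min at 37 °C. Stopped with methanol/HCl, PGB1 internal standard. 12-HETE or 15-HETE measured by HPLC. Residual activity tested at 30 µM.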

Assay [6] has as its target T4, Polyunsaturated fatty acid lipoxygenase ALOX12 (Homo sapiens, UniProt P18054).
T4 sequence (P18054 whole entry): T3 sequence (whole entry)
The assay can be described thus: Inhibition of 12-Lipoxygenase-mediated 12-HETE in human neutrophil after 15 mins by HPLC analysis. Summed up:
as §2

The target in assay [7] is T2, Polyunsaturated fatty acid 5-lipoxygenase. As to the kind of experiment: Inhibition of recombinant human 5-Lipoxygenase expressed in Escherichia coli lysate after 10 mins by HPLC analysis. A digest of the protocol: as §1

A value given as a limit tells only on which side of the number the result lay.

Broadly, the IC50 is the point on the concentration scale where inhibition reaches its midpoint. On to `CCOC(=O)C1CCN(C(=O)CCc2cc(-c3ccc(C(F)(F)F)cc3)n(-c3ccc(Cl)nn3)n2)CC1`, for which the Activity stood at 72.6% in assay [1], 84% in assay [2] and 90.4% in assay [5]. For the same molecule, the IC50 was 15 µM in assay [3], over 10 µM in assay [4], over 10 µM in assay [6] and over 10 µM in assay [7].
For `CC(C)(C)c1ccc(CN2CCN(C(=O)CCc3cc(-c4ccc(F)cc4)n(-c4ccc(Cl)nn4)n3)CC2)cc1`, the Activity is 55.3% in assay [1], 103% in assay [2] and 103% in assay [5]. In addition, the IC50 in assay [3] is 1.6 µM; in assay [4], over 10 µM; in assay [6], over 10 µM; in assay [7] it was over 10 µM.
Take `Cc1ccc(-c2cc(CCC(=O)N3CCN(Cc4ccc(C(C)(C)C)cc4)CC3)nn2-c2ccccc2)cc1`: the values for the Activity in assay [1], in assay [2] and in assay [5] were 85.6%, 62.9% and 118%, respectively. Besides, the IC50 in assay [3] is 2.7 µM; in assay [4], over 10 µM; in assay [6], over 10 µM; in assay [7], over 10 µM.
As for `Cc1ccc(-c2cc(CCC(=O)Oc3ccc(C(C)C)cc3)nn2-c2ccc(Cl)nn2)cc1`, the values for the Activity in assay [1], in assay [2] and in assay [5] were 92.7%, 83.4% and 77.1%, respectively. Moreover, the IC50 in assay [3] is 8 µM; in assay [4], over 10 µM; in assay [6] it was over 10 µM; in assay [7] it was over 10 µM.
With `CCOC(=O)C1CCN(C(=O)CCc2cc(-c3ccc(C)cc3)n(-c3ccccc3)n2)CC1`, the figures for the Activity in assay [1], in assay [2] and in assay [5] were 102%, 79.5% and 98%, respectively. Besides, the IC50 was 2.4 µM in assay [3], over 10 µM in assay [4], over 10 µM in assay [6] and over 10 µM in assay [7].
Take `CCOC(=O)C1CCN(C(=O)CCc2cc(-c3ccc(C)cc3)n(-c3ccc4ccccc4n3)n2)CC1`: the results for the Activity in assay [1], in assay [2] and in assay [5] were 69.9%, 55.9% and 91.9%, respectively. Further, the IC50 in assay [3] is 4 µM; in assay [4] it was over 10 µM; in assay [6], over 10 µM; in assay [7], over 10 µM.
For `Cc1ccc(-c2cc(CCC(=O)Oc3ccc(C(C)C)cc3)nn2-c2ccccc2)cc1`, the Activity in assay [1] is 95.3%; in assay [2], 92.6%; in assay [5], 67.2%. Also, the IC50 is 2 µM in assay [3], over 10 µM in assay [4], over 10 µM in assay [6] and over 10 µM in assay [7].
Regarding `Cc1ccc(-c2cc(CCC(=O)N3CCN(Cc4ccc(C(C)(C)C)cc4)CC3)nn2-c2ccc3ccccc3n2)cc1`, the results for the Activity in assay [1], in assay [2] and in assay [5] were 51.5%, 115% and 111%, respectively. Moreover, the concentration for half-maximal inhibition (IC50) was 3.5 µM in assay [3], over 10 µM in assay [4], over 10 µM in assay [6] and over 10 µM in assay [7].
As to `Cc1ccc(-c2cc(CCC(=O)Oc3ccc(C(C)C)cc3)nn2-c2ccc3ccccc3n2)cc1`, the Activity in assay [1] was 79.6%; in assay [2] it was 86.1%; in assay [5] it was 67.8%. Moreover, the IC50 in assay [3], in assay [4], in assay [6] and in assay [7] was over 10 µM each time.
